Calls of active or inactive are those of the source. The rule behind the calls is not given here.
Columns and labels:
[1] = target: T1, Toll-like receptor 8 (Homo sapiens, UniProt Q9NR97); experiment: Activation of human TLR8 expressed in HEK293 cells after 24 hrs by NFkappaB-mediated SEAP reporter gene assay; format: cell-based
T1 sequence (Q9NR97 whole entry): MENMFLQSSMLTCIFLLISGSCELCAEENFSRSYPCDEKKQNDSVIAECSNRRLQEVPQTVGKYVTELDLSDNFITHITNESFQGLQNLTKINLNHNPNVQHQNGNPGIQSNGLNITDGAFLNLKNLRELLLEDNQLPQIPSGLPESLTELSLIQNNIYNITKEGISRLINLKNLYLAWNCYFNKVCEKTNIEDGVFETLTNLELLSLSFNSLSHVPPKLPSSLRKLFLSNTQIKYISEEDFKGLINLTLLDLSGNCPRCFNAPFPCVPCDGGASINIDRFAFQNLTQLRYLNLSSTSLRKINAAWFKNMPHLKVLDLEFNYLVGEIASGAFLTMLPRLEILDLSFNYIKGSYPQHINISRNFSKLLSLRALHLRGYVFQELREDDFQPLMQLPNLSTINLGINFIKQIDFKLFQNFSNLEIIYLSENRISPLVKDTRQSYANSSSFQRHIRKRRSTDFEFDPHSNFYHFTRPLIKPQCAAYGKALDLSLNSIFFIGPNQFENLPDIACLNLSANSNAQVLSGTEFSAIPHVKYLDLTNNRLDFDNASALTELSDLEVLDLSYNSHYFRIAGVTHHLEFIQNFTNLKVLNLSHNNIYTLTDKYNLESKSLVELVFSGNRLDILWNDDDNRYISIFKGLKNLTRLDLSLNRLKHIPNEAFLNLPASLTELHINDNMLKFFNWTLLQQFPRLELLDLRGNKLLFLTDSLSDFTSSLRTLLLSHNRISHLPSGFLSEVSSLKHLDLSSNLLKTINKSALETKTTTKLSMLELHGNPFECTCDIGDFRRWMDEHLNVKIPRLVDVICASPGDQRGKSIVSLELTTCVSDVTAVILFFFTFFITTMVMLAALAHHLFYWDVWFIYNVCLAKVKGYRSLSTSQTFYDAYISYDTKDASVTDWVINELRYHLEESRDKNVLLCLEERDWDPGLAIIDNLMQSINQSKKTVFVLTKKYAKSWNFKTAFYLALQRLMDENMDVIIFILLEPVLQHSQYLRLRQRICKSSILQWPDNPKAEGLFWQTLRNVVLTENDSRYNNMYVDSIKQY
In short: (§1)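 HEK293 cells stably transfected with hTLR7 or hTLR8 plus an NF-kB-driven SEAP reporter were kept in DMEM/10% FBS with selection antibiotics. Aqueous compound formulations were added for 24 h, and supernatant SEAP was read colorimetrically. Points were run in triplicate and averaged.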

[2] = system: PBMC; experiment: Induction of IFNalpha production in primary human PBMC at 0.001 to 10 uM after 24 hrs by ELISA method; format: functional, cell-based
In short: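 Fresh healthy-donor PBMCs were isolated by Ficoll and plated at 0.5 × 10^6 cells/well in RPMI-1640/10% FBS with antibiotics. Aqueous compound formulations were added for 24 h across 0.0001–10 µM. Supernatant IFNa was measured by ELISA. Data are from three donors, each run in triplicate, with SEM shown.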

[3] = system: PBMC; experiment: Induction of IFNgamma production in primary human PBMC after 24 hrs by ELISA method; format: functional, cell-based
[4] = system: PBMC; experiment: Reduction in IFNalpha production in primary human PBMC at >10 uM after 24 hrs by ELISA method; format: functional, cell-based
[5] = target: T2, Toll-like receptor 7 (Homo sapiens, UniProt Q9NYK1); experiment: Activation of human TLR7 expressed in HEK293 cells after 24 hrs by NFkappaB-mediated SEAP reporter gene assay; format: cell-based
T2 sequence (Q9NYK1 whole entry): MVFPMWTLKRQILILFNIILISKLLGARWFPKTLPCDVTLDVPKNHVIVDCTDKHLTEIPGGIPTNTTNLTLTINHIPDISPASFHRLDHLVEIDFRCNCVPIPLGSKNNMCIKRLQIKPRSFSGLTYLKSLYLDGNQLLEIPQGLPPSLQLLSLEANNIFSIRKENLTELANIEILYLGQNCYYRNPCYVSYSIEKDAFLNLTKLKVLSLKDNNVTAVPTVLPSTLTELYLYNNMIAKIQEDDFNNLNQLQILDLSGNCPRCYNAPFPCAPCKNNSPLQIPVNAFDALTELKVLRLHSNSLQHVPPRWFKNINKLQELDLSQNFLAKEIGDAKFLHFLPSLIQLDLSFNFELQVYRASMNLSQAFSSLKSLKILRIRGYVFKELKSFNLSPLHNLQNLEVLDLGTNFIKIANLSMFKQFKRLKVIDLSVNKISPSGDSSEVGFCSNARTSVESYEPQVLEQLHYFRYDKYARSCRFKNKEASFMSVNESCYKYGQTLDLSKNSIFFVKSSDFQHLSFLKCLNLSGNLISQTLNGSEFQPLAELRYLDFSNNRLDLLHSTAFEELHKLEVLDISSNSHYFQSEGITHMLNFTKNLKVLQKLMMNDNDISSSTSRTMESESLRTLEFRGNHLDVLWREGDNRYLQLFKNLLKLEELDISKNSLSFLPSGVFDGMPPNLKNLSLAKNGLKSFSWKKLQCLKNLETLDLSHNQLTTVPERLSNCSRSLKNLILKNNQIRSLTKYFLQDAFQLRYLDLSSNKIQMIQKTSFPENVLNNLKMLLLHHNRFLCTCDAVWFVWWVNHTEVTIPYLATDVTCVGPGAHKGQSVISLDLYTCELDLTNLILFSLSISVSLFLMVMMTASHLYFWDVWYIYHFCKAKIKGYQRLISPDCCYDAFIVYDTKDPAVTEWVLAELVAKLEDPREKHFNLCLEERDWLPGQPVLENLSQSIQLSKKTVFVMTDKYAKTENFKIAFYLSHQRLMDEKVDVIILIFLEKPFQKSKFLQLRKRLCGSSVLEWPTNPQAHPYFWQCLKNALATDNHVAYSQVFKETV
In short: as §1, with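 “averaged. Activity was scaled to the maximum of a reference agonist set at 100%. EC50 was taken from dose-response curves with 95% CI.” for “averaged.”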

[6] = Induction of IL6 expression in human HLA-DR(+), CD11c(+) and CD123(-) expressing mDC after 24 hrs by intracellular cytokine staining method; format: functional; set-up: concentration or dose not given beside the values
In short: (§2)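 PBMCs were stimulated with aqueous compound for 24 h, with GolgiPlug (10 ng/ml) present for the final 6 h. Cells were washed and surface-stained for lineage markers (mDC HLA-DR+ CD11c+ CD123−; pDC HLA-DR+ CD11c− CD123+). They were then permeabilized with Perm/Fix buffer and stained with fluorochrome-conjugated anti-cytokine antibodies for flow cytometry.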

[7] = system: PBMC; experiment: Induction of TNFalpha production in primary human PBMC at 0.001 to 10 uM after 24 hrs by ELISA method; format: functional, cell-based
In short: (§3)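 Ficoll-isolated healthy-donor PBMCs at 0.5 × 10^6 cells/well in RPMI-1640/10% FBS were stimulated 24 h with aqueous compound. Supernatant TNFa was assayed with a […]. Data are from three donors in triplicate, with SEM shown.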

[8] = system: PBMC; experiment: Induction of TNFalpha production in primary human PBMC after 24 hrs by ELISA method; format: functional, cell-based; in short: as §3
[9] = system: HEK293; experiment: Toxicity against human TLR8 expressing HEK293 cells after 24 hrs by live/dead fixable aqua staining method; format: cell-based; conditions: hek293, 24 h
In short: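 HEK293-hTLR8 reporter cells were stimulated with compound for 24 h. Cells were then incubated with Live/Dead fixable Aqua dye for 30 min, washed extensively, and read for viability by flow cytometry.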

[10] = organism: Homo sapiens; experiment: Induction of apoptosis in human HLA-DR(+), CD11c(-) and CD123(+) expressing pDC at 10 uM after 24 hrs by Annexin-V staining method; format: functional
In short: (§4)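 PBMCs were stimulated for 24 h with compound at doses of 0.01 nM, 1 nM, 100 nM and 10 µM. Cells were phenotyped into mDC (HLA-DR+ CD11c+ CD123−) and pDC (HLA-DR+ CD11c− CD123+) and stained with Annexin-V to read apoptosis by flow cytometry.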

[11] = organism: Homo sapiens; experiment: Induction of TNFalpha production in human HLA-DR(+), CD11c(-) and CD123(+) expressing pDC after 24 hrs by […]; format: functional
[12] = organism: Homo sapiens; experiment: Induction of TNFalpha production in human HLA-DR(+), CD11c(+) and CD123(-) expressing mDC after 24 hrs by intracellular cytokine staining method; format: functional, cell-based; in short: as §2
[13] = organism: Homo sapiens; experiment: Induction of TNFalpha production in human HLA-DR(+), CD11c(+) and CD123(-) expressing mDC after 24 hrs by intracellular cytokine staining
[14] = organism: Homo sapiens; experiment: Induction of INFalpha production in human HLA-DR(+), CD11c(-) and CD123(+) expressing pDC after 24 hrs by intracellular cytokine staining method; format: functional, cell-based; in short: as §2
[15] = organism: Homo sapiens; experiment: Induction of INFalpha production in human HLA-DR(+), CD11c(+) and CD123(-) expressing mDC after 24 hrs by […]; format: functional
[16] = organism: Homo sapiens; experiment: Induction of INFalpha production in human HLA-DR(+), CD11c(-) and CD123(+) expressing pDC after 24 hrs by […]; format: functional
[17] = organism: Homo sapiens; experiment: Induction of TNFalpha production in human HLA-DR(+), CD11c(-) and CD123(+) expressing pDC after 24 hrs by intracellular cytokine staining method; format: functional, cell-based; in short: as §2
[18] = organism: Homo sapiens; experiment: Induction of INFalpha production in human HLA-DR(+), CD11c(+) and CD123(-) expressing mDC after 24 hrs by intracellular cytokine staining method; format: functional, cell-based; in short: as §2
[19] = organism: Homo sapiens; experiment: Induction of apoptosis in human HLA-DR(+), CD11c(+) and CD123(-) expressing mDC at 10 uM after 24 hrs by Annexin-V staining method; format: functional; in short: as §4
[20] = organism: Homo sapiens; experiment: Induction of apoptosis in human HLA-DR(+), CD11c(-) and CD123(+) expressing pDC at 1 nM after 24 hrs by Annexin-V staining method; format: functional; in short: as §4
[21] = organism: Homo sapiens; experiment: Induction of apoptosis in human HLA-DR(+), CD11c(+) and CD123(-) expressing mDC at 1 nM after 24 hrs by Annexin-V staining method; format: functional; in short: as §4

EC50 ([1]; read-out: EC50) [µM]	EC50 ([5]; read-out: EC50) [nM]	SMILES	Activity [2]	Activity [3]	inhibition [4]	Activity [6] [%]	Activity [7]	Activity [8]	Activity [9]	other results
231	150	CCCCOc1nc(N)c2[nH]c(=O)n(CCC3CCNCC3)c2n1.Cl	Active	Active	Dose-dependent effect	4.91	Dose-dependent effect	Active	Non-toxic	
	3950	CCCCOc1nc(N)c2[nH]c(=O)n(CC3CCNCC3)c2n1.Cl	Active	inactive	Dose-dependent effect	2.95		inactive	Non-toxic	Activity [10]: Active; Activity [11]: Dose-dependent effect; Activity [12]: Dose-dependent effect; Activity [13]: Dose-dependent effect; Activity [14]: Dose-dependent effect; Activity [15]: Dose-dependent effect; Activity [16]: Dose-dependent effect; Activity [17]: Dose-dependent effect; Activity [18]: Dose-dependent effect; Activity [19]: Active
131	150	CCCCOc1nc(N)c2[nH]c(=O)n(CCCCC3CCNCC3)c2n1.Cl	Active	Active	Dose-dependent effect	22.3	Dose-dependent effect	Active	Toxic	
		CCCCOc1nc(N)c2[nH]c(=O)n(C3CCNCC3)c2n1.Cl	inactive	inactive				inactive		EC50 ([1]; hek293): Not Active; EC50 ([5]; hek293): Not Active
260	620	CCCCOc1nc(N)c2[nH]c(=O)n(CCCC3CCNCC3)c2n1.Cl	Active	Active	Dose-dependent effect	8.27	Dose-dependent effect	Active	Non-toxic	
29	230	CCCCOc1nc(N)c2[nH]c(=O)n(CCCCCCC3CCNCC3)c2n1.Cl	Active	Active	Dose-dependent effect	28.5	Dose-dependent effect	Active		
	100	CCCCOc1nc(N)c2[nH]c(=O)n(CCCCCC3CCNCC3)c2n1.Cl	Active	Active	Dose-dependent effect	31.5	Dose-dependent effect	Active	Toxic	Activity [20]: Active; Activity [11]: Dose-dependent effect; Activity [12]: Dose-dependent effect; Activity [13]: Dose-dependent effect; Activity [14]: Dose-dependent effect; Activity [15]: Dose-dependent effect; Activity [16]: Dose-dependent effect; Activity [17]: Dose-dependent effect; Activity [18]: Dose-dependent effect; Activity [21]: inactive

— ChEMBL document CHEMBL3396959, “Structural requirements for TLR7-selective signaling by 9-(4-piperidinylalkyl)-8-oxoadenine derivatives” (Bioorg Med Chem Lett, 2015)
